ChEMBL document CHEMBL2062410, “Synthesis, characterization and pharmacological study of 4,5-dihydropyrazolines carrying pyrimidine moiety” (2012)

Tests used:
Assay type in all cases: functional
[1] = Free radical scavenging activity assessed as inhibition of DPPH radical generation at 25 ug
Outline: (§1)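 Brand-Williams method: 1 mL sample at […] per mL mixed with 2 mL of 0.2 mM methanolic DPPH. Stood 30 min at room temperature, then absorbance read at 517 nm. % scavenging calculated relative to 0.2 mM DPPH control without sample.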

[2] = Free radical scavenging activity assessed as inhibition of DPPH radical generation at 50 ug; outline: as §1
[3] = Free radical scavenging activity assessed as inhibition of DPPH radical generation at 100 ug; outline: as §1
[4] = Free radical scavenging activity assessed as inhibition of hydroxyl radical generation at 100 ug by Fenton reaction method
[5] = Free radical scavenging activity assessed as inhibition of superoxide anion generation at 100 ug
[6] = Free radical scavenging activity assessed as inhibition of nitric oxide generation at 100 ug
Rattus norvegicus [7] = test: Antiinflammatory activity in Wistar albino rat assessed as inhibition of carrageenan-induced paw edema dosed at 20 mg/kg in plantar region of paw administered 30 mins before carrageenan challenge measured 0.5 hrs post carrageenan-induced inflammation
Outline: (§2)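 Wistar albino rats of either sex, 180–250 g, fasted 12 h before and during testing. Test compounds at 20 mg/kg given 30 min before carrageenan (0.1 mL of 1% w/v) injected into the plantar paw; diclofenac 20 mg/kg as reference. Paw volume by plethysmography at 30–180 min. % inhibition = (1 − Vt/Vc) × 100 against control edema; mean ± SEM, n = 6.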

Rattus norvegicus [8] = test: Antiinflammatory activity in Wistar albino rat assessed as inhibition of carrageenan-induced paw edema dosed at 20 mg/kg in plantar region of paw administered 30 mins before carrageenan challenge measured 1 hr post carrageenan-induced inflammation; outline: as §2
Rattus norvegicus [9] = test: Antiinflammatory activity in Wistar albino rat assessed as inhibition of carrageenan-induced paw edema dosed at 20 mg/kg in plantar region of paw administered 30 mins before carrageenan challenge measured 1.5 hrs post carrageenan-induced inflammation; outline: as §2
Rattus norvegicus [10] = test: Antiinflammatory activity in Wistar albino rat assessed as inhibition of carrageenan-induced paw edema dosed at 20 mg/kg in plantar region of paw administered 30 mins before carrageenan challenge measured 2 hrs post carrageenan-induced inflammation; outline: as §2
Rattus norvegicus [11] = test: Antiinflammatory activity in Wistar albino rat assessed as inhibition of carrageenan-induced paw edema dosed at 20 mg/kg in plantar region of paw administered 30 mins before carrageenan challenge measured 2.5 hrs post carrageenan-induced inflammation; outline: as §2
Rattus norvegicus [12] = test: Antiinflammatory activity in Wistar albino rat assessed as inhibition of carrageenan-induced paw edema dosed at 20 mg/kg in plantar region of paw administered 30 mins before carrageenan challenge measured 3 hrs post carrageenan-induced inflammation; outline: as §2
Mus musculus [13] = test: Analgesic activity in Swiss albino mouse assessed as increase in reaction time at 10 mg/kg, ip measured 30 mins post dose by tail immersion method; settings: route intraperitoneal
Outline: (§3)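 Tail immersion in Swiss albino mice, 6 per group, heat as pain source. Tail tip dipped in a thermostatic bath held at 55 °C. Basal reaction time noted before treatment. Test compounds at 10 mg/kg i.p., with pentazocine as reference. Reaction time read at 30, 60 and 90 min, given as mean ± SEM with % increase over basal.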

Mus musculus [14] = test: Analgesic activity in Swiss albino mouse assessed as increase in reaction time at 10 mg/kg, ip measured 60 mins post dose by tail immersion method; settings: route intraperitoneal; outline: as §3
Mus musculus [15] = test: Analgesic activity in Swiss albino mouse assessed as increase in reaction time at 10 mg/kg, ip measured 90 mins post dose by tail immersion method; settings: route intraperitoneal; outline: as §3

SMILES	inhibition [1] [%]	inhibition [2] [%]	inhibition [3] [%]	inhibition [4] [%]	inhibition [5] [%]	inhibition [6] [%]	inhibition in vivo at 20 mg/kg (Rattus norvegicus [7]) [%]	inhibition in vivo at 20 mg/kg (Rattus norvegicus [8]) [%]	inhibition in vivo at 20 mg/kg (Rattus norvegicus [9]) [%]	inhibition in vivo at 20 mg/kg (Rattus norvegicus [10]) [%]	inhibition in vivo at 20 mg/kg (Rattus norvegicus [11]) [%]	inhibition in vivo at 20 mg/kg (Rattus norvegicus [12]) [%]	Activity (Mus musculus [13]) [%]	Activity (Mus musculus [14]) [%]	Activity (Mus musculus [15]) [%]
Cc1ccc([C@H]2CC(c3ccccc3)=NN2c2ncc(Br)cn2)cc1	67.5	79.2	94.1	89.1	59.1	56.1	63	68	71	69	72	79	16.51	73.66	65.63
Cc1ccc([C@H]2CC(c3ccc(Br)cc3)=NN2c2ncc(Br)cn2)cc1	55.3	66.3	69.3	71.5	50.2	33.7	–	–	–	–	–	–	–	–	–
Clc1ccc(C2=NN(c3ncc(Br)cn3)[C@@H](c3ccccc3)C2)cc1	62.7	76.5	90.5	82.6	42.6	39.1	60	71	71	73	70	75	37.62	70.79	84.65
Cc1cc(C(C)(C)C)c(O)c(C(C)(C)C)c1	65.9	79.4	93.2	87	64	43.2	–	–	–	–	–	–	–	–	–
Cc1ccc([C@H]2CC(c3ccc(Cl)cc3)=NN2c2ncc(Br)cn2)cc1	54.4	71.8	80	63.2	43.8	38.1	–	–	–	–	–	–	–	–	–
CC(C)=CCN1CC[C@@]2(C)c3cc(O)ccc3C[C@@H]1[C@@H]2C (relative stereo)	–	–	–	–	–	–	–	–	–	–	–	–	25.7	45.79	67.28
Clc1ccc([C@H]2CC(c3ccc(Br)cc3)=NN2c2ncc(Br)cn2)cc1	56.8	68.2	78.9	66.3	38.9	40.2	–	–	–	–	–	–	–	–	–
COc1ccc([C@H]2CC(c3ccc(Cl)cc3)=NN2c2ncc(Br)cn2)cc1	68.5	79.4	89.8	81.6	58.7	46.2	58	62	64	70	69	73	28.97	39.25	71.96
O=C(O)Cc1ccccc1Nc1c(Cl)cccc1Cl [DICLOFENAC]	–	–	–	–	–	–	61	69	67	78	71	80	–	–	–
Brc1ccc([C@H]2CC(c3ccccc3)=NN2c2ncc(Br)cn2)cc1	65.4	79.6	93.4	86.8	62.1	47.6	64	68	74	74	78	76	25.76	62.01	59.39
Clc1ccc(C2=NN(c3ncc(Br)cn3)[C@@H](c3ccc(Cl)cc3)C2)cc1	54.5	69.2	78.3	69.4	38.6	31.4	–	–	–	–	–	–	–	–	–
Clc1ccc([C@H]2CC(c3ccccc3)=NN2c2ncc(Br)cn2)cc1	60.1	78.1	93.5	87.9	60	43.3	61	70	71	76	72	78	29.71	72.16	78.31
Clc1ccc(C2=NN(c3ncc(Br)cn3)[C@@H](c3ccc(Br)cc3)C2)cc1	52.2	67.3	78.5	70.6	24.6	38.1	–	–	–	–	–	–	–	–	–
Brc1ccc(C2=NN(c3ncc(Br)cn3)[C@@H](c3ccc(Br)cc3)C2)cc1	51.5	69.7	78.2	71.4	52.5	23.8	–	–	–	–	–	–	–	–	–
O=[N+]([O-])c1ccc([C@H]2CC(c3ccccc3)=NN2c2ncc(Br)cn2)cc1	54.5	64.7	75.6	79.2	42.2	32.1	–	–	–	–	–	–	–	–	–
